In one assay the test system is A549. The assay is described as follows: Antiproliferative activity against human A549 cells assessed as reduction in viability after 72 hrs by SRB assay. The conditions noted are these: A549, 72 h. The format is functional, cell-based. An outline of the steps:
(§1)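 Cells seeded and dosed in triplicate for 72 h. Suspension lines (HL-60, K-562, K562/ADR, HL-60/MX2) were read by MTT: 5 mg/mL MTT stock added, 4 h at 37 °C, formazan dissolved in 10% SDS/5% isobutanol/10 mM HCl, A570. Adherent lines were read by SRB: fixed with cold 10% TCA, stained with 0.4% SRB in 1% acetic acid, A540. IC50 from four-parameter logistic fit; mean of ≥3 independent experiments.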
In general terms: In SRB staining, fixed cells bind dye roughly in proportion to their protein.

The subject of assay [1] is Bel-7402. The assay is described as follows: Antiproliferative activity against human Bel7402 cells assessed as reduction in viability after 72 hrs by SRB assay. The class given is functional, cell-based. The conditions noted are these: Bel-7402, 72 h. Put shortly:
as §1

Another assay deals with U-118-MG. The assay is described as follows: Antiproliferative activity against human U118MG cells after 72 hrs by SRB assay. The conditions noted are these: pooled result: one value given for 25 cell lines, strains, targets or settings. The class given is functional, cell-based. An outline of the steps:
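Adherent cells seeded in 96-well plates and exposed in triplicate to compound for 72 h at 37 °C, humidified. Fixed with 10% ice-cold trichloroacetic acid, stained with 0.4% sulforhodamine B in 1% acetic acid, and absorbance read at 540 nm. IC50 fitted by four-parameter logistic; mean of at least three independent experiments.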

Another assay deals with HL-60. The assay is described as follows: Antiproliferative activity against human HL60 cells after 72 hrs by MTT assay. The format is functional, cell-based. The conditions noted are these: HL-60, 72 h. An outline of the steps:
as §1
In general terms: Formazan colour is commonly taken as a measure of viable cells.

Assay [2] has as its system K562. The assay is described as follows: Antiproliferative activity against human K562 cells after 72 hrs by MTT assay. The class given is functional, cell-based. The conditions noted are these: K562, 72 h. An outline of the steps:
as §1

The next assay has as its system KB. In words: Antiproliferative activity against human KB cells after 72 hrs by SRB assay. The format is functional, cell-based. Put shortly: as §1
Assay [3] has as its system Bel-7402. In words: Antiproliferative activity against human Bel7402 cells assessed as reduction in cell viability at 0.12 to 10 nM up to 10 days by fluorescence-based cell imaging method. The format is functional. Put shortly:
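Live-cell imaging (IncuCyte ZOOM) of BEL-7402 cells seeded at 1.5 × 10⁴ per well in 12-well plates. Cells treated in triplicate with a concentration gradient and imaged continuously for 10 days to build growth curves.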

In assay [4] the test system is Bel-7402. In words: Cell cycle arrest in human Bel7402 cells assessed as accumulation in S-phase after 24 hrs by propidium iodide staining-based flow cytometry. The format is functional. An outline of the steps: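 BEL-7402 cells exposed for 24 h, then fixed in 70% ethanol at −20 °C for ≥1 h. Stained with 50 μg/mL propidium iodide plus 10 μg/mL RNase A for 30 min in the dark at room temperature. DNA content read by flow cytometry on ≥1.0 × 10⁴ cells per sample.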

Assay [5] concerns Bel-7402. In words: Inhibition of DNA synthesis in human Bel7402 cells assessed as reduction in BrdU incorporation preincubated for 1 hr followed by BrdU addition for 30 mins by FITC/propidium iodide staining based flow cytometry. The format is functional, cell-based. An outline of the steps:
(§2)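 BEL-7402 cells (3 × 10⁵ per well) exposed to compounds 1 h, then labeled with 10 μM BrdU for 30 min; trypsinized, fixed in 70% ethanol at −20 °C ≥1 h, 2 N HCl 20 min, neutralized with 0.1 M borate, stained with anti-BrdU-FITC plus PI 30 min; BrdU-positive cells quantified by flow cytometry; three independent experiments, mean + SD.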
In general terms: Incorporation of labelled thymidine or its analogues reports DNA synthesis.

In assay [6] the test system is Bel-7402. In words: Inhibition of DNA synthesis in human Bel7402 cells assessed as BrdU incorporation at 0.1 uM preincubated for 1 hr followed by BrdU addition for 30 mins by FITC/propidium iodide staining based flow cytometry (reference value: 35.5%). The format is functional. Details: scale not given: the % may be the effect or the level left. An outline of the steps: as §2

For assay [7], the system named is Bel-7402. The assay is described as follows: Induction of apoptosis in human Bel7402 cells assessed as viable cells at 0.1 uM after 72 hrs by Annexin V/propidium iodide staining based flow cytometric analysis (reference value: 92.4%). The format is functional. The conditions noted are these: Bel-7402, 72 h, read-out: Activity.
In assay [8] the test system is Bel-7402. The assay is described as follows: Induction of apoptosis in human Bel7402 cells assessed as early apoptotic cells at 0.1 uM after 72 hrs by Annexin V/propidium iodide staining based flow cytometric analysis (reference value: 3.66%). The format is functional. An outline of the steps:
(§3)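 BEL-7402 cells (3 × 10⁵ per well, 6-well plates) exposed for 72 h. Harvested, PBS-washed, resuspended in cold binding buffer with annexin V–FITC and PI, and stained 15 min in the dark at room temperature. Early apoptotic, late apoptotic and necrotic fractions quantified by flow cytometry.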

Assay [9] deals with Bel-7402. The assay is described as follows: Induction of apoptosis in human Bel7402 cells assessed as late apoptotic cells at 0.1 uM after 72 hrs by Annexin V/propidium iodide staining based flow cytometric analysis (reference value: 3.6%). The format is functional. Put shortly: as §3
Assay [10] concerns Bel-7402. The assay is described as follows: Induction of apoptosis in human Bel7402 cells assessed as necrotic cells at 0.1 uM after 72 hrs by Annexin V/propidium iodide staining based flow cytometric analysis (reference value: 0.38%). The class given is functional. Put shortly: as §3
The subject of assay [11] is Bel-7402. The assay is described as follows: Induction of apoptosis in human Bel7402 cells assessed as viable cells at 10 nM after 72 hrs by Annexin V/propidium iodide staining based flow cytometric analysis (reference value: 92.4%). The format is functional. The conditions noted are these: Bel-7402, 72 h, read-out: Activity.
The next assay has as its system K562/Adr. The assay is described as follows: Antiproliferative activity against human K562/ADR cells after 72 hrs by MTT assay. The format is functional, cell-based. An outline of the steps:
as §1

Assay [12] can be described thus: Resistance factor, ratio of IC50 for human K562/ADR cells to IC50 for human K562 cells. The class given is functional. Put shortly:
(§4)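 72 h treatment in triplicate; suspended lines (HL-60, K-562, K562/ADR, HL-60/MX2) read by MTT (4 h, SDS/isobutanol/HCl solubilization, 570 nm); adherent KB and KB/VCR (MEM, 10% FBS) by SRB after TCA fixation (540 nm); IC₅₀ by four-parameter logistic fit, mean of ≥3 independent experiments.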

In the next assay the test system is HL60/MX2. In words: Antiproliferative activity against human HL60/MX2 cells after 72 hrs by MTT assay. The class given is functional, cell-based. The conditions noted are these: HL60/MX2, 72 h. Put shortly: as §1
The nature of assay [13]: Resistance factor, ratio of IC50 for human HL60/MX2 cells to IC50 for human HL60 cells. The format is functional. Put shortly: as §4
Assay [14] in a line: Antiproliferative activity against human KB/VCR cells after 72 hrs by SRB assay. The class given is functional, cell-based. Put shortly: as §1
Assay [15] can be described thus: Resistance factor, ratio of IC50 for human KB/VCR cells to IC50 for human KB cells. The format is functional. Put shortly:
as §4

The subject of assay [16] is K562. In words: Cell cycle arrest in human K562 cells assessed as delay in progression of S-phase to G2-phase at 1 to 10 nM pre-treated with aphidicolin for 16 hrs followed by compound addition measured up to 24 hrs by propidium iodide staining-based flow cytometric method. The format is functional.
In assay [17] the test system is Bel-7402. In words: Inhibition of colony formation in human Bel7402 cells at 0.01 to 10 uM after 24 hrs by SRB staining-based plate colony formation assay. The format is functional, cell-based. Put shortly: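 BEL-7402 cells seeded at 200 per well, treated in triplicate 24 h, washed twice with PBS, then grown 12 days in fresh medium; colonies stained with SRB and those ≥1 mm diameter counted; three independent experiments, mean ± SD.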

Assay [18] relates to Bel-7402. The assay is described as follows: Induction of apoptosis in human Bel7402 cells assessed as early apoptotic cells at 1 uM after 72 hrs by Annexin V/propidium iodide staining based flow cytometric analysis (reference value: 3.66%). The format is functional. Put shortly:
as §3

Activity calls are given as the source filed them. No cut-off for these calls is given here.

In general, IC50 refers to the concentration needed to halve the response being measured. In the case of `COc1cc2c3c(c4ccc(O)cc4c2cc1OC)CN1CCCC[C@@H]1C3`, the IC50 in the assay with A549 worked out at 0.7 nM; with Bel-7402 [1], 1.7 nM; in the assay with U-118-MG it was 2.1 nM; in the assay on HL-60, 1.8 nM; in the assay with K562 [2], 2.2 nM; with KB, 1.2 nM. The IC50 was determined as 2.6 nM with K562/Adr, 1.7 nM in the assay on HL60/MX2 and 1 nM in assay [14]. In the assay on Bel-7402 [3], the inhibition result was “Active”. Further, the Activity result with Bel-7402 [4] was “Dose-dependent effect”; in the assay with Bel-7402 [6] it was 4.83%; in the assay on Bel-7402 [8], 5.16%; in the assay on Bel-7402 [9] it was 19.8%; in the assay with Bel-7402 [10] it was 2.57%. In addition, the inhibition entry with Bel-7402 [5] was “Dose-dependent effect”. Moreover, the viability at 0.1 µM in the assay with Bel-7402 [7] worked out at 72.4%. Besides, in the assay on Bel-7402 [11], the viability at 0.01 µM was found to be 81%. The “Ratio IC50” value came to 1.2 in assay [12], 0.9 in [13] and 0.8 in [15]. Also, in the assay with K562 [16], the outcome was Active.
On to `COc1cc2c3c(c4cc(OC)c(OC)cc4c2cc1OC)[C@H](O)[C@@H]1CCCN1C3`, for which the IC50 in the assay with A549 was 283 nM; with Bel-7402 [1], 110 nM; with U-118-MG, 167 nM; in the assay with HL-60, 213 nM; in the assay on K562 [2] it was 98.4 nM; in the assay on KB it was 58.2 nM. Moreover, the IC50 in the assay with K562/Adr amounted to 138 nM; in the assay on HL60/MX2, 278 nM; in [14] it was 65.2 nM. In the assay with Bel-7402 [17], the inhibition entry was “Active”. Also, the inhibition entry in the assay on Bel-7402 [5] was “Dose-dependent effect”. In addition, the Activity was found to be 32.5% in the assay with Bel-7402 [6]; 2.86% in the assay on Bel-7402 [8]; 2.22% with Bel-7402 [9]; 0.37% with Bel-7402 [10]; 2.56% with Bel-7402 [18]. In addition, the viability at 0.1 µM in the assay with Bel-7402 [7] worked out at 94.6%. Also, the “Ratio IC50” value is recorded as 1.4 in [12], 1.3 in assay [13] and 1.1 in assay [15].

For the origin of these results see ChEMBL document CHEMBL4049418, “6-OH-Phenanthroquinolizidine Alkaloid and Its Derivatives Exert Potent Anticancer Activity by Delaying S Phase Progression” (J Med Chem, 2017).
